# Assay results taken from ChEMBL document CHEMBL3244334, “Synthesis of pyridinium analogues of acetylcholine and their interactions with intestinal muscarinic receptors” (J Med Chem, 1979).
# Calls of active or inactive are those of the source. The rule behind the calls is not given here.
# Key:
# [1] = (§1) Competitive antagonist activity at muscarinic acetylcholine receptor in guinea pig ileum assessed as inhibition of 1-(2-acetoxyethyl)pyridinium iodide-induced longitudinal muscle contraction administered 10 mins prior to 1-(2-acetoxyethyl)pyridinium iodide induction measured every 20 mins in presence of 10 uM competitive nicotinic antagonist hexamethonium chloride; type: tissue-based; settings: Cavia porcellus, read-out: pA2 (converted)
# How it was run: (§2)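 Ileal muscle in 10 μM hexamethonium chloride. Tissue conditioned with a single antagonist dose for 10 min before cumulative dose-response curves to the pyridinium agonist. Points are means of equipotent agonist concentrations giving standard responses, from 6–8 experiments.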
# Cavia porcellus [2] = assay: as §1, with “Non-competitive” for “Competitive”, “contraction at 0.1 uM” for “contraction”; type: tissue-based; how it was run: as §2
# [3] = as §1, with “acetyl-beta-methylcholine-induced” for “1-(2-acetoxyethyl)pyridinium iodide-induced”, “acetyl-beta-methylcholine” for “1-(2-acetoxyethyl)pyridinium iodide”; type: tissue-based; settings: Cavia porcellus, read-out: pA2 (converted)
# How it was run: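 Ileal muscle was pretreated for 10 min with a single antagonist dose, then a cumulative acetyl-β-methylcholine concentration-response curve was run, with 10 μM hexamethonium chloride in the bath. Lachesine was the reference antagonist, run the same way. Rightward shift of the log concentration-response curves and any change in shape or maximum were assessed. Values are means ± SD.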
# Cavia porcellus [4] = organism: Cavia porcellus; assay: Agonist activity at muscarinic acetylcholine receptor in guinea pig ileum assessed as longitudinal muscle contraction measured every 20 mins in presence of 0.05 uM physostigmine; type: tissue-based
# Cavia porcellus [5] = organism: Cavia porcellus; assay: Agonist activity at muscarinic acetylcholine receptor in guinea pig ileum assessed as longitudinal muscle contraction measured every 20 mins in presence of 10 uM competitive nicotinic antagonist hexamethonium chloride; type: tissue-based
# How it was run: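 Isolated ileal muscle in a bath with 10 μM hexamethonium chloride to block ganglionic stimulation. Cumulative concentration-response curves to the test agonist and to acetyl-β-methylcholine (reference agonist) were built alternately on one preparation every 20 min. pD₂ was derived from the curves, n = 15 per drug, means ± SD.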
# Cavia porcellus [6] = organism: Cavia porcellus; assay: Agonist activity at muscarinic acetylcholine receptor in guinea pig ileum assessed as longitudinal muscle contraction measured every 20 mins in presence of 100 uM competitive nicotinic antagonist hexamethonium chloride; type: tissue-based
# How it was run: (§3)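 Isolated ileal muscle, cumulative agonist dose-response curves built every 20 min, read as contraction. pD2 derived; n = 15. Hexamethonium either left out of the bath or raised from 10 to 100 μM.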
# Cavia porcellus [7] = organism: Cavia porcellus; assay: Agonist activity at muscarinic acetylcholine receptor in guinea pig ileum assessed as longitudinal muscle contraction measured every 20 mins in absence of 10 uM competitive nicotinic antagonist hexamethonium chloride; type: tissue-based; how it was run: as §3
# [8] = target: Acetylcholinesterase (Electrophorus electricus) (UniProt O42275); assay: Inhibition of electric eel acetylcholinesterase using acetylcholine as substrate at 3 x 10^-4 M relative to control
# Chain of Acetylcholinesterase (Electrophorus electricus) (O42275 24-633 limits assumed): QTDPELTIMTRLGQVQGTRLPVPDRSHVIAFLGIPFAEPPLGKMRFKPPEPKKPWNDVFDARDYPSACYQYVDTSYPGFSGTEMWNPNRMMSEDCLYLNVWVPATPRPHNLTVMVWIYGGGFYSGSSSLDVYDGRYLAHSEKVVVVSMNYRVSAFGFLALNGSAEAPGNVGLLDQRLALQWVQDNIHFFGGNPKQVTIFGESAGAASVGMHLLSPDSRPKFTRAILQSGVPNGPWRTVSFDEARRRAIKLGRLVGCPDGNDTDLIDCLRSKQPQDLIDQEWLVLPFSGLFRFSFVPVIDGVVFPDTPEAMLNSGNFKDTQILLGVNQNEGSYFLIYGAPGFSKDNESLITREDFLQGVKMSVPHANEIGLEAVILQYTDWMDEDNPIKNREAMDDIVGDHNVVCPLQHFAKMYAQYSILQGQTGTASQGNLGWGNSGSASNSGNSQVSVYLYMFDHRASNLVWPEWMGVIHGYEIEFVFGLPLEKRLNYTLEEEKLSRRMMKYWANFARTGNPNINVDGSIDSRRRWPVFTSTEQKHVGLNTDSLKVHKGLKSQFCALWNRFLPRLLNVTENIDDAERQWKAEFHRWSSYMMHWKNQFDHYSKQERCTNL
# How it was run: (§4)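 Electric eel AChE; substrate 1 mM ACh. Inhibition taken as the lowered rate of ACh decomposition, measured by pH-stat titration. Six experiments per value, reported as means ± SD.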
# [9] = Toxicity in NMRI mouse; type: organism-based; settings: in vivo
# [10] = target: Acetylcholinesterase (Electrophorus electricus) (UniProt O42275); assay: Inhibition of electric eel acetylcholinesterase using acetylcholine as substrate at 10^-5 M relative to control; how it was run: as §4
# Cavia porcellus [11] = organism: Cavia porcellus; assay: Agonist activity at muscarinic acetylcholine receptor in guinea pig ileum assessed as longitudinal muscle contraction at 3 x 10^-4 M in presence of 10 uM competitive nicotinic antagonist hexamethonium chloride relative to control; type: tissue-based
# Cavia porcellus [12] = organism: Cavia porcellus; assay: Agonist activity at muscarinic acetylcholine receptor in guinea pig ileum assessed as longitudinal muscle contraction at 10^-5 M in presence of 10 uM competitive nicotinic antagonist hexamethonium chloride relative to control; type: tissue-based
# Cavia porcellus [13] = organism: Cavia porcellus; assay: Agonist activity at muscarinic acetylcholine receptor in guinea pig ileum assessed as longitudinal muscle contraction at 10^-3 M in presence of 10 uM competitive nicotinic antagonist hexamethonium chloride relative to control; type: tissue-based
# Cavia porcellus [14] = organism: Cavia porcellus; assay: Agonist activity at muscarinic acetylcholine receptor in guinea pig ileum assessed as longitudinal muscle contraction at 3 x 10^-5 M in presence of 10 uM competitive nicotinic antagonist hexamethonium chloride relative to control; type: tissue-based
# [15] = target: Acetylcholinesterase (Electrophorus electricus) (UniProt O42275); assay: Inhibition of electric eel acetylcholinesterase using acetylcholine as substrate at 10^-3 M relative to control; how it was run: as §4
# [16] = target: Acetylcholinesterase (Electrophorus electricus) (UniProt O42275); assay: Inhibition of electric eel acetylcholinesterase using acetylcholine as substrate at 3 x 10^-5 M relative to control; how it was run: as §4
# [17] = target: Acetylcholinesterase (Electrophorus electricus) (UniProt O42275); settings: 10^-6 M
# Cavia porcellus [18] = organism: Cavia porcellus; assay: Agonist activity at muscarinic acetylcholine receptor in guinea pig ileum assessed as longitudinal muscle contraction at 10^-6 M in presence of 10 uM competitive nicotinic antagonist hexamethonium chloride relative to control; type: tissue-based
# Cavia porcellus [19] = organism: Cavia porcellus; assay: Agonist activity at muscarinic acetylcholine receptor in guinea pig ileum assessed as longitudinal muscle contraction at 10^-4 in presence of 10 uM competitive nicotinic antagonist hexamethonium chloride relative to control; type: tissue-based
Compound,Kb [1] [µM],Kb [3] [µM],Activity (Cavia porcellus [4]),pD2 (Cavia porcellus [5]),Activity (Cavia porcellus [6]),Activity (Cavia porcellus [7]),LD50 [9] [µmol/kg],also measured
CC[N+](C)(C)CCOC(=O)C(O)(c1ccccc1)c1ccccc1 [LACHESINE CHLORIDE],0.00219,0.0024,–,–,–,–,–,inhibition (Cavia porcellus [2]): Active
CC(=O)OC(C)C[N+](C)(C)C (configuration not stated),–,–,Active,7.02,Active,Active,–,–
CC(=O)OCC[n+]1ccc(C(C)(C)C)cc1.[Br-],30.2,37.2,–,–,–,–,2000,inhibition [8]: 66.2%; inhibition [10]: 32.3%; %max (Cavia porcellus [11]): 0%; %max (Cavia porcellus [12]): 0%
CC(=O)OCC[n+]1ccc(C)cc1.[Br-],–,372,–,–,–,–,2000,%max (Cavia porcellus [13]): 0%; %max (Cavia porcellus [14]): 0%; inhibition [15]: 77.4%; inhibition [16]: 42.5%
CC(=O)OCC[n+]1ccccc1,–,–,Active,4.62,Active,Active,–,inhibition [17]: 23.9%; %max (Cavia porcellus [18]): 0%; %max (Cavia porcellus [19]): 89%
